# MEKK3 PB1 HTS: modulators of MEKK3-MEK5 PB1 binding, primary screen, biochemical, wildtype MEKK3, multiplex bead flow cytometry, Alexa488-MEK5. Mitogen-activated protein kinase kinase kinase 3 (Homo sapiens), Q99759. bead-based flow cytometry, Alexa488-MEK5 binding to MEKK3; actives lie on both sides; 0 = blocked by unlabeled MEK5, 100 = vehicle. binding response (% of control), % at 10 µM. 1.4% of 290,000 active;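 active = binding response more than 3 SD above or below the average of its plate-row segment, actives on both sides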;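 note: Alexa488 bead fluorescence after subtracting the streptavidin-only scavenger bead signal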
# Apaf-1 inh: inhibitors of human Apaf-1 apoptosome, primary screen, biochemical, DEVD-Rh110 fluorescence, uHTS | 0.71% of 330,000 active | Apoptotic protease-activating factor 1 (Homo sapiens), O14727 | reconstituted apoptosome caspase-3 activity | inhibition, % at 20 µM; active = inhibition of at least 40% at 20 µM;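 note: plate controls were DMSO wells for no effect and DEVD-CHO caspase inhibitor wells for full effect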
#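 System: reconstituted apoptosome with Apaf-1, cytochrome c, caspase-9, procaspase-3, dATP; Signal: Rh110 fluorescence intensity; Schedule: 30 min compound preincubation, 50 min activation, room temperature; Reagent: cytochrome c trigger plus (Z-DEVD)2-Rh110 caspase-3 substrate.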
# MEKK2 mut-MEK5: MEK5 binding signal on mutant MEKK2 PB1, primary screen, biochemical, multiplex bead flow cytometry, Alexa488-MEK5. Alexa488-MEK5 binding to MEKK2 mutant. percent response, % at 10 µM. 0.35% of 290,000 active. AID 1530, 2009; in the data active = percent response above about 24%, passing the limit was not always enough
# MEKK2 WT-MEK5: modulators of MEK5 binding to wildtype MEKK2, primary screen, biochemical, multiplex bead flow cytometry, Alexa488-MEK5; Mitogen-activated protein kinase kinase kinase 2 (Homo sapiens), Q9Y2U5; AID 1531, 2009; binding response (% of control), % at 10 µM; 1.1% of 290,000 active; Alexa488-MEK5 binding to MEKK2 WT; actives lie on both sides; in the data active = binding response below about 67% or above about 130%
# UCH37 DUB inh: inhibitors of human UCH37 deubiquitinase, primary screen, biochemical, Ub-AMC cleavage, fluorescence; inhibition, % (concentration not given with the values); purified proteasome/UCH37; 0.33% of 330,000 active; AID 588478, 2011;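 active = mean inhibition over replicate wells above about 20%, limit read from the data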;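 note: 0% = compound-free wells with enzyme and 100% = wells lacking proteasome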
# Target sequence (Q9Y5K5 whole entry, looked up): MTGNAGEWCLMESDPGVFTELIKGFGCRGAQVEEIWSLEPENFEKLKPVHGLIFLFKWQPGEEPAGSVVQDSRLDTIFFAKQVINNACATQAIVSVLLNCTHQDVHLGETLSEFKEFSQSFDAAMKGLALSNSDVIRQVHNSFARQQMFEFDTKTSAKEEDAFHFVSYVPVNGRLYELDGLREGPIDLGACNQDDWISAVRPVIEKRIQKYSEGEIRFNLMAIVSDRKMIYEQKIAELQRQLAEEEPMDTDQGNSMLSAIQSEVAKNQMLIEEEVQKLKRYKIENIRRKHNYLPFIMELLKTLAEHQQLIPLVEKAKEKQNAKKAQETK
#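 Material: Human UCH37 enzyme supplied as purified proteasome complex | Schedule: 30 min preincubation with enzyme, 25 min cleavage at room temperature | Detection: AMC fluorescence 355/460 nm | Measure: % inhibition of Ub-AMC cleavage fluorescence | Controls: Wells without proteasome as full block, compound-free enzyme plus substrate as uninhibited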
# UBC13 polyUb: UBC13 polyubiquitin chain formation inhibitors, primary screen, biochemical, TR-FRET, uHTS. inhibition, % at 20 µM. Ubiquitin-conjugating enzyme E2 N (Homo sapiens), P61088. 0.47% of 330,000 active; in the data active = inhibition above about 45%, passing the limit was not always enough
# Target sequence (P61088 whole entry, looked up): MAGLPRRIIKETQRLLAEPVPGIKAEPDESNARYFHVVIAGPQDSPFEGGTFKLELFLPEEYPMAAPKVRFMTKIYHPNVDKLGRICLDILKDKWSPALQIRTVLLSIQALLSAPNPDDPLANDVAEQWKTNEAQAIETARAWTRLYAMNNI
# MEKK2wt confirm: modulators of MEK5 binding to wildtype MEKK2, confirmation, biochemical, single concentration, multiplex bead flow cytometry | shares compounds with MEKK3 PB1 HTS | Alexa488-MEK5 binding to MEKK2 WT; actives lie on both sides | binding response (% of control), % at 10 µM | 2.4% of 5,900 active | AID 1892, 2009; in the data active = binding response below about 16% or above about 210%; inactive = in between
# MEKK2mut-MEK5: mutant MEKK2 PB1-MEK5 binding signal retest – biochemical, single concentration, multiplex bead flow cytometry, confirmation; percent response, % at 10 µM; AID 1893, 2009; shares compounds with MEKK3 PB1 HTS; 2% of 5,900 active; Alexa488-MEK5 binding to MEKK2 mutant; in the data active = percent response mostly above about 71%, no sharp cut-off; inactive = mostly below about 38%;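 note: higher means compound restores mutant binding toward wildtype level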
# MEKK3-MEK5 inh: MEKK3 wild-type PB1 binding to MEK5, inhibitors, confirmation, biochemical, bead multiplex flow cytometry, single concentration, wildtype. shares compounds with MEKK3 PB1 HTS. Alexa488-MEK5 binding to MEKK3; hits give low values. binding response (% of control), % at 10 µM. 1.8% of 5,900 active;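 active = binding response below 72% of control, or above a set upper limit, though filed actives all read lower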;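 note: 100% = DMSO only wells and 0% = binding blocked by excess unlabeled MEK5; lower values mean stronger disruption of MEK5 binding to MEKK3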
# Numbers without * were called inactive; i = inactive; u = inconclusive; x = no result given; [ ] = another dose, or the depositor's remark. Only some compounds are listed: those with a hit (about 3% of all), similar ones and a draw of the others.
SMILES,MEKK3 PB1 HTS,Apaf-1 inh,MEKK2 mut-MEK5,MEKK2 WT-MEK5,UCH37 DUB inh,UBC13 polyUb,MEKK2wt confirm,MEKK2mut-MEK5,MEKK3-MEK5 inh
CSC(=NC#N)N1CCN(C(c2ccccc2)c2ccccc2)CC1,102.0,8.0,-1.0,99.0,2.6,-0.4,x,x,x
COC(=O)C1(CCSC)NC(c2ccco2)C2C(=O)N(C)C(=O)C21 (centres undefined),2.0*[inhibitor],-0.7,-16.0,1.0*[inhibitor],1.4,-1.9,107.0,1.0,106.0
O=C1NCCCC1C(=O)N1CCN(C(c2ccccc2)c2ccccc2)CC1 (centres undefined),82.0*[inhibitor],-9.7,-9.0,98.0,2.1,-3.3,103.0,7.0,108.0
O=C(O)c1ccccc1-c1ccccc1C(=O)NCc1cccc(C(F)(F)F)c1,105.0,6.7,2.0,101.0,x,2.4,x,x,x
Cc1cc(NCCCn2ccnc2)n2ncc(-c3ccc(Cl)cc3)c2n1,94.0,7.2,-1.0,121.0,-141.4,19.1,x,x,x
CC(=O)N/C(=N/c1nc(C)cc(C)n1)Nc1ccccc1Cl,x,x,x,x,3.4,x,x,x,x
COc1ccc(C2NC(C(=O)O)Cc3c2[nH]c2ccccc32)cc1CN1CCN(c2ccc(F)cc2)CC1 (centres undefined),93.0,0.9,5.0,120.0,-4.1,6.9,x,x,x
Cc1nnc(NC(=O)c2nn(CC(C)C)c(=O)c3ccccc23)s1,99.0,0.4,-2.0,107.0,3.7,4.9,x,x,x
Cc1cc(N/N=C/c2ccccc2)nc(NCc2ccccc2)n1,107.0,13.6,32.0,175.0*,x,8.7,153.0,31.0,111.0
Cc1cccc(NC(=O)c2cc3ccccc3o2)c1,103.0,16.6,-4.0,99.0,1.8,2.3,x,x,x
Cc1ccccc1/C=C/C12NC(=O)CN1c1ccccc1C2(C)C (centres undefined),94.0,21.2,-11.0,95.0,1.5,3.9,x,x,x
COc1cccc(NC(=S)N(CCCN2CCCC2)Cc2cccn2Cc2ccc(Cl)cc2)c1,113.0,-2.4,55.0*,177.0*,7.4,13.4,164.0,38.0,111.0
COc1ccc(/C=C2/C(=O)N(Cc3ccccc3)N=C2C)cc1,128.0*,13.7,3.0,104.0,6.5,-4.3,98.0,2.0,93.0
N#Cc1nc(-c2ccccc2)oc1NCCN1CCCCC1,2.0*[inhibitor],4.3,-21.0,3.0*[inhibitor],-194.8,14.3,108.0,2.0,104.0
CC1(OC(=O)C2CCCC2)C(=O)C=C2C=C3CCCN3C=C2C1=O (centres undefined),102.0,11.4,-1.0,98.0,x,-7.1,x,x,x
Cc1cc(Cl)ccc1OCC(=O)Nc1ccccc1N1CCOCC1,109.0,25.1,3.0,107.0,-0.1,12.5,x,x,x
CNc1cncc(C(=O)O)c1,x,-6.1,x,x,x,9.6,x,x,x
O=C(NCCCN1CCOCC1)C1CC(=O)N(CCc2ccccc2)C1 (centres undefined),100.0,-4.0,2.0,103.0,-1.5,1.3,x,x,x
COc1ccc(/C=N/NC(=O)c2cc(OC)c(OC)c(OC)c2)cc1CN1CCc2cc(OC)c(OC)cc2C1C (centres undefined),102.0,17.0,13.0,136.0,x,-0.5,x,x,x
Cc1ccc(S(=O)(=O)N(C)C)cc1NC(=O)COC(=O)c1ccc2c(=O)n3c(nc2c1)CCC3,x,-1.0,x,x,-15.2,2.1,x,x,x
NC(=O)CSc1nnc(-c2ccccc2Br)n1-c1cccc(C(F)(F)F)c1,139.0*,6.6,-1.0,101.0,-1.5,12.1,104.0,-4.0,102.0
N#Cc1nc(-c2ccccc2)oc1NCC1CCCO1 (centres undefined),147.0*,1.8,0.0,112.0,-218.8,10.7,92.0,-8.0,96.0
CC(C)Oc1ccc(C(CCNCc2ccc(O)cc2)c2ccccc2)cc1 (centres undefined),107.0,13.5,24.0*,150.0*,1.0,32.4,132.0,13.0,99.0
Cc1ccc(CN2CCN(CC(=O)NCCCN3CCN(c4ccc(F)cc4)CC3)C2=O)cc1,104.0,8.2,24.0*,136.0,3.4,7.1,133.0,7.0,103.0
CC(C)Oc1cc(N)c(Cl)cc1Cl,100.0,4.6,-2.0,94.0,2.8,4.4,x,x,x
SMILES,MEKK3 PB1 HTS,Apaf-1 inh,MEKK2 mut-MEK5,MEKK2 WT-MEK5,UCH37 DUB inh,UBC13 polyUb,MEKK2wt confirm,MEKK2mut-MEK5,MEKK3-MEK5 inh
O=C(NC(=S)NNC(=O)c1cnccn1)c1ccc(Cl)cc1,2.0*[inhibitor],-20.0,-25.0,-10.0*[inhibitor],3.8,-15.0,112.0,12.0,107.0
O=C(NC(=S)NCC1CCCO1)c1ccc(Cl)cc1Cl (centres undefined),143.0*,0.4,1.0,111.0,5.6,-5.8,93.0,-9.0,95.0
CCOC(=O)c1c(C)[nH]c(=S)c(C#N)c1-c1ccc(OC)cc1,122.0*,9.5,5.0,108.0,6.6,u,98.0,0.0,101.0
CN(C)CCCN(C(=O)c1ccc2c(c1)CCCC2)c1nc2ccc(F)cc2s1,138.0*,9.4,7.0,142.0*,-0.5,42.3,150.0,30.0,106.0
Cc1ccc(-n2cc(CN(C)CCc3cn[nH]c3)c(-c3cccc(C)c3)n2)cc1,100.0,22.6,47.0,158.0*,-0.7,21.5,119.0,8.0,107.0
CCn1cc(C=C2C(=O)c3ccccc3C2=O)c2ccccc21,68.0,x,-4.0,33.0*[inhibitor],5.4,x,39.0,-26.0,84.0
COc1cc(O)c(C(CC(=O)N2CCOCC2)c2cc(OC)c(OC)c(OC)c2)c(OC)c1 (centres undefined),126.0,4.3,3.0,154.0*,0.7,-0.7,97.0,2.0,101.0

# High-throughput results (PubChem)
